What was measured:
[1] = molecular target: T1, Hepatocyte growth factor receptor (Homo sapiens, UniProt P08581); assay: Inhibition of recombinant c-Met kinase domain (unknown origin) incubated for 30 mins using gastrin peptide substrate by HTRF assay
[2] = molecular target: T1, Hepatocyte growth factor receptor; assay: Inhibition of HGF-stimulated c-Met autophosphorylation in serum starved human PC3 cells pre-incubated for 1 hr followed by human recombinant HGF stimulation for 10 mins by quantitative electrochemiluminescence immunoassay; type: cell-based, PC-3
Procedure, shortened: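 Serum-starved PC-3 cells (plated in high-glucose DMEM/10% FBS, then 16 h in low-glucose DMEM with 0.1% BSA) were treated with a 10-point inhibitor dilution for 1 h at 37 °C. Cells were then stimulated with 200 ng/mL recombinant human HGF for 10 min and lysed. Phospho-c-Met was captured with biotinylated anti-c-Met and 4G10 by electrochemiluminescence. IC50, n ≥ 2.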

[3] = Clearance in Sprague-Dawley rat at 0.25 mg/kg, iv; type: ADME, organism-based; design: dose 0.25 mg/kg, route intravenous; conditions: Sprague-Dawley, in vivo
[4] = Volume of distribution at steady state in Sprague-Dawley rat at 0.25 mg/kg, iv; type: ADME, organism-based; design: dose 0.25 mg/kg, route intravenous; conditions: in vivo, read-out: Vdss
Procedure, shortened: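 Male Sprague-Dawley rats were given a single IV dose of 0.25 mg/kg. The vehicle was DMSO, or for some compounds 20% (w/v) hydroxypropyl β-cyclodextrin in water adjusted to pH 3.5 with MSA. NC marks cases where the terminal disposition rate constant could not be characterized for lack of slope.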

[5] = AUC (0 to infinity) in Sprague-Dawley rat at 0.25 mg/kg, iv; type: ADME, organism-based, Plasma; design: dose 0.25 mg/kg, route intravenous, time infinity; conditions: Sprague-Dawley, plasma
[6] = Oral bioavailability in Sprague-Dawley rat at 2 mg/kg; type: ADME, organism-based; conditions: in vivo
Procedure, shortened: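 Male Sprague-Dawley rats given 2.0 mg/kg orally in 2% (w/v) hydroxypropylmethylcellulose, 1% (w/v) Tween 80 in water, pH 2.2 (adjusted with HCl or MSA). Some inhibitors instead used 10% (v/v) dimethylacetamide in the same vehicle.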

Liver microsome [7] = assay: Stability in human liver microsomes assessed as compound turnover rate; type: ADME
Liver microsome [8] = assay: Stability in rat liver microsomes assessed as compound turnover rate; type: ADME
Cytochrome P450 2D6 = Cytochrome P450 2D6 (Homo sapiens, UniProt P10635); assay: Inhibition of CYP2D6 (unknown origin); type: ADME
Cytochrome P450 3A4 = Cytochrome P450 3A4 (Homo sapiens, UniProt P08684); assay: Inhibition of CYP3A4 (unknown origin); type: ADME
[9] = Half life in Sprague-Dawley rat at 0.25 mg/kg, iv; type: ADME, organism-based; design: dose 0.25 mg/kg, route intravenous; conditions: in vivo
[10] = Drug level in mouse liver microsomes treated with 5-(8-Fluoro-3-(1-(3-methoxyquinolin-6-yl)ethyl)[1,2,4]-triazolo[4,3-a]pyridin-6-yl)-3-methylisoxazole assessed as compound formation in presence of NADPH by LC-MS/MS method; type: ADME
Procedure, shortened: (§1)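 Compound incubated with NADPH in mouse, rat, dog, monkey or human liver microsomes. Metabolites were identified by accurate mass spectrometry and MS/MS, and selected ion chromatograms were used to build metabolite profiles.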

Liver microsome [11] = assay: Drug level in rat liver microsomes treated with 5-(8-Fluoro-3-(1-(3-methoxyquinolin-6-yl)ethyl)[1,2,4]-triazolo[4,3-a]pyridin-6-yl)-3-methylisoxazole assessed as compound formation in presence of NADPH by LC-MS/MS method; type: ADME; procedure, shortened: as §1
Liver microsome [12] = assay: Drug level in dog liver microsomes treated with 5-(8-Fluoro-3-(1-(3-methoxyquinolin-6-yl)ethyl)[1,2,4]-triazolo[4,3-a]pyridin-6-yl)-3-methylisoxazole assessed as compound formation in presence of NADPH by LC-MS/MS method; type: ADME, Canis lupus familiaris; procedure, shortened: as §1
Liver microsome [13] = assay: Drug level in dog liver microsomes treated with 5-(8-Fluoro-3-(1-(3-(2-methoxyethoxy)quinolin-6-yl)ethyl)-[1,2,4]triazolo[4,3-a]pyridin-6-yl)-3-methylisoxazole assessed as compound formation in presence of NADPH by LC-MS/MS method; type: ADME, Canis lupus familiaris; procedure, shortened: as §1
Liver microsome [14] = assay: Drug level in human liver microsomes treated with 5-(8-Fluoro-3-(1-(3-(2-methoxyethoxy)quinolin-6-yl)ethyl)-[1,2,4]triazolo[4,3-a]pyridin-6-yl)-3-methylisoxazole assessed as compound formation in presence of NADPH by LC-MS/MS method; type: ADME; procedure, shortened: as §1
Liver microsome [15] = assay: Drug level in rat liver microsomes treated with 5-(8-Fluoro-3-(1-(3-(2-methoxyethoxy)quinolin-6-yl)ethyl)-[1,2,4]triazolo[4,3-a]pyridin-6-yl)-3-methylisoxazole assessed as compound formation in presence of NADPH by LC-MS/MS method; type: ADME; procedure, shortened: as §1
[16] = Drug level in monkey liver microsomes treated with 5-(8-Fluoro-3-(1-(3-(2-methoxyethoxy)quinolin-6-yl)ethyl)-[1,2,4]triazolo[4,3-a]pyridin-6-yl)-3-methylisoxazole assessed as compound formation in presence of NADPH by LC-MS/MS method; type: ADME, Macaca mulatta; conditions: rhesus monkey; procedure, shortened: as §1
[17] = Drug level in mouse liver microsomes treated with 5-(8-Fluoro-3-(1-(3-(2-methoxyethoxy)quinolin-6-yl)ethyl)-[1,2,4]triazolo[4,3-a]pyridin-6-yl)-3-methylisoxazole assessed as compound formation in presence of NADPH by LC-MS/MS method; type: ADME; procedure, shortened: as §1

T1 sequence (P08581 whole entry, the tested form may be a part): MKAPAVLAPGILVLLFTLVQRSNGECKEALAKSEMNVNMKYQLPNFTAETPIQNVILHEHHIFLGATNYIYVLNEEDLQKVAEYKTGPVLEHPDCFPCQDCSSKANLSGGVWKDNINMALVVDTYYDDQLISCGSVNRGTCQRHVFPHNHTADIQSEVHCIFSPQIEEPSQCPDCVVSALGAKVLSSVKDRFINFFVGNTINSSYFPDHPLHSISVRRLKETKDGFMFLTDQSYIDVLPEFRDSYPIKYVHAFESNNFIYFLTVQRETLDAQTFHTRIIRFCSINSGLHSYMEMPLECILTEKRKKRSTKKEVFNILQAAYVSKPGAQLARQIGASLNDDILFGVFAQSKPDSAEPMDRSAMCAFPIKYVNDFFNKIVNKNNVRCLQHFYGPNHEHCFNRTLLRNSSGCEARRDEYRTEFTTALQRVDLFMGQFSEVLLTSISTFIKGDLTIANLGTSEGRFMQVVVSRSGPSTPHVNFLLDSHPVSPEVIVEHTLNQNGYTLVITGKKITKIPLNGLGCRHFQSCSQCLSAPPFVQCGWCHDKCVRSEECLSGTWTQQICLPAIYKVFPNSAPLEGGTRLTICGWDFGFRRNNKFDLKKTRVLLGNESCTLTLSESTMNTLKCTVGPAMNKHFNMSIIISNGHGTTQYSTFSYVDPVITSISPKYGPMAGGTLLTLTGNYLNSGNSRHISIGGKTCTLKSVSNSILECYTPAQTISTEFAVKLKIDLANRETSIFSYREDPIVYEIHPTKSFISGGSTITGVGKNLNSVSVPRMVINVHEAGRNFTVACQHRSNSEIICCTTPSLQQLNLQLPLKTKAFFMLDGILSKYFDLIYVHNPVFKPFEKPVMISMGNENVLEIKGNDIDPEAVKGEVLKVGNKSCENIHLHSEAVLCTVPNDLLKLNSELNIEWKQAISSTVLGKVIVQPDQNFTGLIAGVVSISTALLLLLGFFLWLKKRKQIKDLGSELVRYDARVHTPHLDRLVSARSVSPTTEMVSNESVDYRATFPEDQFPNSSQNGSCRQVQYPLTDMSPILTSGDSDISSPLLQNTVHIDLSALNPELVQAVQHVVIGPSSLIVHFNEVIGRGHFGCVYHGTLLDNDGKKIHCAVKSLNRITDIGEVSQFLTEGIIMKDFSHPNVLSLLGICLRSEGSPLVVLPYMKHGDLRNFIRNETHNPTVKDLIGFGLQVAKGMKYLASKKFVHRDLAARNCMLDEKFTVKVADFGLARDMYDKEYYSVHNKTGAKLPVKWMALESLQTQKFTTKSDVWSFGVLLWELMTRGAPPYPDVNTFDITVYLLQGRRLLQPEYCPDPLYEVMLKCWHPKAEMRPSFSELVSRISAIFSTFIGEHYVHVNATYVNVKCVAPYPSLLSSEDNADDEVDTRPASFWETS
Cytochrome P450 2D6, sequence (P10635 whole entry): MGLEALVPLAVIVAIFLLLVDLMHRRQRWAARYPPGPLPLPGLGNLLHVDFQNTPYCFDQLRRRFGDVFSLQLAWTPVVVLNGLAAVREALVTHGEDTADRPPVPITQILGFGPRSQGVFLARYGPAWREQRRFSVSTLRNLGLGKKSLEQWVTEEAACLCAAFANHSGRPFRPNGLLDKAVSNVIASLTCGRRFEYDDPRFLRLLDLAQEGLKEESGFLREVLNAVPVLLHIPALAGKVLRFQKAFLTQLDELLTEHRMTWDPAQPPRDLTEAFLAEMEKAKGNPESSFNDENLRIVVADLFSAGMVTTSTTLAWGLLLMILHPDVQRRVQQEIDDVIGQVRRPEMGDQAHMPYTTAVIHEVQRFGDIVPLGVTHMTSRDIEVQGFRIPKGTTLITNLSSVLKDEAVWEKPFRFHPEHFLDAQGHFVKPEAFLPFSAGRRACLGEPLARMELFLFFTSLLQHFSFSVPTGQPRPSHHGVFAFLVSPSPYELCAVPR
Cytochrome P450 3A4, sequence (P08684 whole entry): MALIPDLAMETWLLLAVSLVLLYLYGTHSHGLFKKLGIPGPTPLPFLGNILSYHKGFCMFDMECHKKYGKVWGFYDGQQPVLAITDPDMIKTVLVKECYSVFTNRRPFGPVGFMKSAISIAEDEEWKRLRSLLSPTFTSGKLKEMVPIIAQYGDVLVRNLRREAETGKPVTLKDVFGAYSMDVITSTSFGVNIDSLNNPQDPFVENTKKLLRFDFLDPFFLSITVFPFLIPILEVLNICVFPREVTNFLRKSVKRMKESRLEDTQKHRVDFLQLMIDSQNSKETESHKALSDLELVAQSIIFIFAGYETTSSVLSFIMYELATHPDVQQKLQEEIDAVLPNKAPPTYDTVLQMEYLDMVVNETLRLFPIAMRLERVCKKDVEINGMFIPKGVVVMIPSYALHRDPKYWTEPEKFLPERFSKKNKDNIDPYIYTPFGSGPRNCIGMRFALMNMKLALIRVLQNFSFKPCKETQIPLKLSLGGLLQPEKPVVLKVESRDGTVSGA

SMILES	IC50 [1] [nM]	IC50 [2] [nM]	clearance [3] [mL/min/kg]	Vd [4] [L/kg]	AUC(0-inf) [5] [µM·h]	bioavailability [6] [%]	half-life [9] [h]	further results
COc1cnc2ccc(C(F)(F)c3nnc4c(F)cc(-c5cc(C)no5)cn34)cc2c1	3	8	< 0.167	0.09	101	35		Stability (Liver microsome [7]): Stable; Stability (Liver microsome [8]): Stable; inhibition (INH) (Cytochrome P450 2D6): Not Active; inhibition (INH) (Cytochrome P450 3A4): Not Active
COc1cnc2ccc(C(F)(F)c3nnc4c(F)cc(-c5cscn5)cn34)cc2c1	2	7	1.5	0.18	6.5	9	1.5	Stability (Liver microsome [7]): Stable; Stability (Liver microsome [8]): Stable; inhibition (INH) (Cytochrome P450 2D6): Not Active; inhibition (INH) (Cytochrome P450 3A4): Not Active
Cc1cc(-c2cc(F)c3nnc([C@@](C)(F)c4ccc5ncccc5c4)n3c2)sn1	780							
COc1cnc2ccc([C@@](C)(F)c3nnc4c(F)cc(-c5cc(C)ns5)cn34)cc2c1	5	4	22.2	1.25	0.52	10	1.1	
COc1cnc2ccc([C@@](C)(F)c3nnc4c(F)cc(-c5cc(C)no5)cn34)cc2c1	2	3	4.17	0.79	2.4	38	2.7	
COc1cnc2ccc([C@@](C)(F)c3nnc4c(F)cc(-c5cnn(C)c5)cn34)cc2c1	5	7	4.5	0.64	2.5	27	2.2	
Cc1cc(-c2cc(F)c3nnc([C@@H](C)c4ccc5ncccc5c4)n3c2)sn1	7	12	25.5	0.38	0.44		0.33	
COc1cnc2ccc([C@H](C)c3nnc4c(F)cc(-c5cc(C)ns5)cn34)cc2c1	9	22			10.5		2.8	
COc1cnc2ccc([C@H](C)c3nnc4c(F)cc(-c5cn(C)cn5)cn34)cc2c1	1	4	4.33	0.37	2.7	27	1.3	
COc1cnc2ccc([C@H](C)c3nnc4c(F)cc(-c5cnn(C)c5)cn34)cc2c1	2	15	2.33	0.25	4.5	13	1.8	
COc1cnc2ccc([C@@H](C)c3nnc4c(F)cc(-c5cc(C)no5)cn34)cc2c1	370							
Cc1cc(-c2cc(F)c3nnc(C(C)(C)c4ccc5ncc(O)cc5c4)n3c2)on1	> 400							
COc1cnc2ccc(C3(c4nnc5c(F)cc(-c6cc(C)no6)cn45)CC3)cc2c1	93							
CC[C@@H](c1ccc2ncc(OC)cc2c1)c1nnc2c(F)cc(-c3cc(C)no3)cn12	28	67						
Cc1cc(-c2cc(F)c3nnc([C@@H](C)c4ccc5ncc(O)cc5c4)n3c2)on1								Drug metabolism [10]: metabolite_detected; Drug metabolism (Liver microsome [11]): metabolite_detected; Drug metabolism (Liver microsome [12]): metabolite_detected
COc1cnc2ccc([C@H](C)c3nnc4c(F)cc(-c5cc(CO)no5)cn34)cc2c1								Drug metabolism [10]: metabolite_detected; Drug metabolism (Liver microsome [11]): metabolite_detected; Drug metabolism (Liver microsome [12]): metabolite_detected
Cc1cc(-c2cc(F)c3nnc([C@@H](C)c4ccc5ncc(OCCO)cc5c4)n3c2)on1								Drug metabolism (Liver microsome [13]): metabolite_detected; Drug metabolism (Liver microsome [14]): metabolite_detected; Drug metabolism (Liver microsome [15]): metabolite_detected; Drug metabolism [16]: metabolite_detected; Drug metabolism [17]: metabolite_detected
Cc1cc(-c2cc(F)c3nnc([C@@H](C)c4ccc5ncc(OCC(=O)O)cc5c4)n3c2)on1								Drug metabolism (Liver microsome [13]): metabolite_detected; Drug metabolism (Liver microsome [14]): metabolite_detected; Drug metabolism (Liver microsome [15]): metabolite_detected; Drug metabolism [16]: metabolite_detected; Drug metabolism [17]: metabolite_detected

— ChEMBL document CHEMBL3414463, “Discovery of potent and selective 8-fluorotriazolopyridine c-Met inhibitors” (J Med Chem, 2015)
